According to paper PMC4242840 (The Journal of Cell Biology, 2014):

Experiments:
Assay type in all cases: cell-based, Saccharomyces cerevisiae
RPL5 shuffle strain = test: complementation of rpl5Δ; conditions: SDC+FOA, 30°C, 5 d
[1] = system: intracellular localization in yeast; test: in vivo localization of Rpl5-GFP; conditions: GFP fusion, wild-type strain, fluorescence microscopy
Outline: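 A wild-type strain carried plasmid-borne Rpl5-GFP or Rpl5 Δloop2+3-GFP. Cells were grown to ~OD 0.5 in selective medium at 30°C, harvested and washed in water. They were imaged by fluorescence microscopy at room temperature (100×, NA 1.4 oil objective, EGFP filter set).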

pre-60S particles = test: affinity purification of Rpl5-FTpA constructs; conditions: Flag-TEV-ProtA bait
Outline: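 Rpl5 variants tagged with Flag-TEV-ProtA were purified from a 2-liter yeast culture pellet. Steps: IgG-Sepharose 90 min, TEV elution 120 min, FLAG beads 45 min, FLAG-peptide elution. Eluates were run alongside pre-60S particles purified via Nsa2-FTpA and FTpA-Rsa4, then analysed by SDS-PAGE and Western blot.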

B1: Rpl5Δloop2+3 (protein)
chain: MAFQKDAKSSAYSSRFQTPFRRRREGKTDYYQRKRLVTQHKAKYNTPKYRLVVRFTNKDIICQIISSTITGDVVLAAAYSHELPRYGITHGLTNWAAAYATGLLIARRTLQKLGLDETYKGPRPFKVFLDIGLQRTTTGARVFGALKGASDGGLYVPHSENRFPGWDRIFGGHVSQYMEELADDDEERFSELFKGYLADDIDADSLEDIYTSAHEAIRADPAFKPTEKKFTKEQYAAESKKYRQTKLSKEERAARVAAKIAALAGQQ
Q: For B1, which “growth / viability (complementation)” value (RPL5 shuffle strain) is on record?
A: Its value is “lethal phenotype”.

Q: And the intracellular localization [1]?
A: Its intracellular localization is “accumulated inside the nucleus”.

Q: And the “co-purified Spb1 and Nop2” value (pre-60S particles)?
A: The value was “enriched”.

Q: And the “co-purified particles / Syo1” value (pre-60S particles)?
A: The value was “recovered its import factor Syo1 ([Kressler et al., 2012a]) and pre-60S particles”.

Q: What about the “co-purified Nsa2” value (pre-60S particles; SDS-PAGE and Western blot) of the same molecule?
A: The value was “normal amounts of Nsa2”.

Q: What about the “co-purified Rpl10 (uL16)” value (pre-60S particles; SDS-PAGE and Western blot) of the same molecule?
A: Its value is “lacked Rpl10 (uL16)”.

Q: What about the “co-purified Rsa4” value (pre-60S particles; SDS-PAGE and Western blot) of the same molecule?
A: The value was “reduced levels of Rsa4”.
